Data as given in ChEMBL document CHEMBL4184124, “Progress in antischistosomal N,N'-diaryl urea SAR” (Bioorg Med Chem Lett, 2018).
≈ marks a conversion by molar mass, not a printed value.

Experiment: Kinetic solubility of the compound in 0.01M HCl at pH 2 by nephelometric method
Format: physicochemical
Details: read-out: Kinetic_solubility
How it was run: (§1)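 DMSO stocks spiked into pH 6.5 phosphate buffer or 0.01 M HCl (approx. pH 2.0); nephelometry gave a solubility concentration range.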

Structure (SMILES)	solubility kinetic [µg/mL]
NC(=O)c1ccc(NC(=O)Nc2ccc(F)c(C(F)(F)F)c2)cc1	6.3 to 12.5 (≈ 18.5 to 36.6 µM)
O=C(Nc1ccc(C(=O)O)cc1)Nc1ccc(F)c(C(F)(F)F)c1	< 1.6
Cc1cc(NC(=O)Nc2ccc(F)c(C(F)(F)F)c2)on1	12.5 to 25 (≈ 41.2 to 82.4 µM)
O=C(Nc1ccncc1)Nc1ccncc1	> 100
O=C(Nc1cccc(C(=O)O)c1)Nc1ccc(F)c(C(F)(F)F)c1	1.6 to 3.1 (≈ 4.67 to 9.06 µM)
O=C(Nc1cnccn1)Nc1cnccn1	6.3 to 12.5 (≈ 29.1 to 57.8 µM)
CC(=O)c1ccc(NC(=O)Nc2ccc(F)c(C(F)(F)F)c2)cc1	< 1.6

Now from value to compound:

solubility kinetic [µg/mL]	Structure (SMILES)
1.6 to 3.1 (≈ 4.69 to 9.08 µM)	NC(=O)c1ccccc1NC(=O)Nc1ccc(F)c(C(F)(F)F)c1
1.6 to 3.1 (≈ 5.35 to 10.4 µM)	O=C(Nc1ccc(F)c(C(F)(F)F)c1)Nc1ccccn1
50 to 100 (≈ 167 to 334 µM)	O=C(Nc1cccnc1)Nc1ccc(F)c(C(F)(F)F)c1
1.6 to 3.1 (≈ 5.33 to 10.3 µM)	O=C(Nc1ccc(F)c(C(F)(F)F)c1)Nc1cnccn1

Experiment: Kinetic solubility of the compound in phosphate buffer at pH 6.5 by nephelometric method
Format: physicochemical
Details: read-out: Kinetic_solubility
How it was run: as §1

Structure (SMILES)	solubility kinetic [µg/mL]
NC(=O)c1ccc(NC(=O)Nc2ccc(F)c(C(F)(F)F)c2)cc1	6.3 to 12.5 (≈ 18.5 to 36.6 µM)
O=C(Nc1ccc(C(=O)O)cc1)Nc1ccc(F)c(C(F)(F)F)c1	12.5 to 25 (≈ 36.5 to 73 µM)
Cc1cc(NC(=O)Nc2ccc(F)c(C(F)(F)F)c2)on1	6.3 to 12.5 (≈ 20.8 to 41.2 µM)
O=C(Nc1ccncc1)Nc1ccncc1	12.5 to 25 (≈ 58.3 to 117 µM)
O=C(Nc1cccc(C(=O)O)c1)Nc1ccc(F)c(C(F)(F)F)c1	12.5 to 25 (≈ 36.5 to 73 µM)
O=C(Nc1cnccn1)Nc1cnccn1	6.3 to 12.5 (≈ 29.1 to 57.8 µM)
CC(=O)c1ccc(NC(=O)Nc2ccc(F)c(C(F)(F)F)c2)cc1	< 1.6

The remaining lines, values ahead:

solubility kinetic [µg/mL]	Structure (SMILES)
1.6 to 3.1 (≈ 4.69 to 9.08 µM)	NC(=O)c1ccccc1NC(=O)Nc1ccc(F)c(C(F)(F)F)c1
< 1.6	O=C(Nc1ccc(F)c(C(F)(F)F)c1)Nc1ccccn1
12.5 to 25 (≈ 41.8 to 83.5 µM)	O=C(Nc1cccnc1)Nc1ccc(F)c(C(F)(F)F)c1
< 1.6	O=C(Nc1ccc(F)c(C(F)(F)F)c1)Nc1cnccn1

Experiment: Octanol-[…] partition coefficient, log D of the compound at pH 7.4 by RP-HPLC method
Details: not given

Structure (SMILES)	chromatographic logD
NC(=O)c1ccc(NC(=O)Nc2ccc(F)c(C(F)(F)F)c2)cc1	2.7
O=C(Nc1ccc(C(=O)O)cc1)Nc1ccc(F)c(C(F)(F)F)c1	1.5
Cc1cc(NC(=O)Nc2ccc(F)c(C(F)(F)F)c2)on1	3.2
O=C(Nc1ccncc1)Nc1ccncc1	1.3
O=C(Nc1cccc(C(=O)O)c1)Nc1ccc(F)c(C(F)(F)F)c1	1.6
O=C(Nc1cnccn1)Nc1cnccn1	0.8
CC(=O)c1ccc(NC(=O)Nc2ccc(F)c(C(F)(F)F)c2)cc1	3.6

Other lines, results leading:

chromatographic logD	Structure (SMILES)
3.3	NC(=O)c1ccccc1NC(=O)Nc1ccc(F)c(C(F)(F)F)c1
3.7	O=C(Nc1ccc(F)c(C(F)(F)F)c1)Nc1ccccn1
3	O=C(Nc1cccnc1)Nc1ccc(F)c(C(F)(F)F)c1
3	O=C(Nc1ccc(F)c(C(F)(F)F)c1)Nc1cnccn1

Experiment: Intrinsic clearance in human liver microsomes assessed per mg protein after 60 mins in presence of NADPH generating system
Format: ADME, microsome
Details: 1 h

Structure (SMILES)	CLH [µL/min/mg]
NC(=O)c1ccc(NC(=O)Nc2ccc(F)c(C(F)(F)F)c2)cc1	28
O=C(Nc1ccc(C(=O)O)cc1)Nc1ccc(F)c(C(F)(F)F)c1	< 7
Cc1cc(NC(=O)Nc2ccc(F)c(C(F)(F)F)c2)on1	73
O=C(Nc1ccncc1)Nc1ccncc1	< 7
O=C(Nc1cccc(C(=O)O)c1)Nc1ccc(F)c(C(F)(F)F)c1	< 7
O=C(Nc1cnccn1)Nc1cnccn1	18
CC(=O)c1ccc(NC(=O)Nc2ccc(F)c(C(F)(F)F)c2)cc1	16

The remaining lines, values ahead:

CLH [µL/min/mg]	Structure (SMILES)
81	NC(=O)c1ccccc1NC(=O)Nc1ccc(F)c(C(F)(F)F)c1
188	O=C(Nc1ccc(F)c(C(F)(F)F)c1)Nc1ccccn1
13	O=C(Nc1cccnc1)Nc1ccc(F)c(C(F)(F)F)c1
210	O=C(Nc1ccc(F)c(C(F)(F)F)c1)Nc1cnccn1

Experiment: Intrinsic clearance in mouse liver microsomes assessed per mg protein after 60 mins in presence of NADPH generating system
Format: ADME, microsome
Details: 1 h

Structure (SMILES)	CLH [µL/min/mg]
NC(=O)c1ccc(NC(=O)Nc2ccc(F)c(C(F)(F)F)c2)cc1	22
O=C(Nc1ccc(C(=O)O)cc1)Nc1ccc(F)c(C(F)(F)F)c1	< 7
Cc1cc(NC(=O)Nc2ccc(F)c(C(F)(F)F)c2)on1	108
O=C(Nc1ccncc1)Nc1ccncc1	188
O=C(Nc1cccc(C(=O)O)c1)Nc1ccc(F)c(C(F)(F)F)c1	< 7
O=C(Nc1cnccn1)Nc1cnccn1	157
CC(=O)c1ccc(NC(=O)Nc2ccc(F)c(C(F)(F)F)c2)cc1	14

Further lines, results first:

CLH [µL/min/mg]	Structure (SMILES)
69	NC(=O)c1ccccc1NC(=O)Nc1ccc(F)c(C(F)(F)F)c1
705	O=C(Nc1ccc(F)c(C(F)(F)F)c1)Nc1ccccn1
154	O=C(Nc1cccnc1)Nc1ccc(F)c(C(F)(F)F)c1
160	O=C(Nc1ccc(F)c(C(F)(F)F)c1)Nc1cnccn1
